High-throughput results (PubChem BioAssay)
CHRM5 PAM = positive allosteric modulators of human muscarinic M5 receptor; activation, % at 3 µM; 360,000 tested, 0.3% active; CHO-K1 hM5, Fluo-8 calcium, ACh EC20 PAM; 0% = ACh EC20, 100% = ACh EC100; P08912;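 active means activation above the run cutoff, the mean activation of all test compounds plus 3 SD, cut at about 18% in these data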
Target sequence (P08912 whole entry, looked up): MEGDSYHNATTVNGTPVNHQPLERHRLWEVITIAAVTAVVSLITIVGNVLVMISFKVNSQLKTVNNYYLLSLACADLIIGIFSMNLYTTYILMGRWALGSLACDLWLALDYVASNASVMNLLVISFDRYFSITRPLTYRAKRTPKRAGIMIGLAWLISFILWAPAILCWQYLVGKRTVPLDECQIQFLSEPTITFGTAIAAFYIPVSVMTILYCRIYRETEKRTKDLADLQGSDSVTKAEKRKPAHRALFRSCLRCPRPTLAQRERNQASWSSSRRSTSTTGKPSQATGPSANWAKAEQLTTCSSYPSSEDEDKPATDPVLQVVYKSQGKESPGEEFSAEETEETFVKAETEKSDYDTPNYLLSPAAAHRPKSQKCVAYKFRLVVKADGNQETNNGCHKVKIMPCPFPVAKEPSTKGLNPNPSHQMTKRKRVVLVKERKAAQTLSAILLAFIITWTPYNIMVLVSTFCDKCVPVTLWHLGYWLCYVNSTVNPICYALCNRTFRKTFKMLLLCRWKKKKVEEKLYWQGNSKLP
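Test system: CHO-K1 hM5 cells / Doses: single-point, 3 µM nominal / Times: Post-acetylcholine fluorescence recording 140 s / Technique: Fluo-8 calcium fluorescence / Measure: Max/basal fluorescence ratio as % of EC20–EC100 ACh window / Benchmarks: low control EC20 acetylcholine (0%), high control EC100 acetylcholine (100%) / Replicates: one well per compound, no replicates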
CHRM5 agonist = agonists of human muscarinic M5 receptor (CHRM5); P08912; CHO-K1 hM5 cells, Fluo-8 calcium fluorescence; 0% DMSO wells, 100% maximal acetylcholine response; activation, % at 3 µM; 360,000 tested, 0.19% active; AID 624037;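 active means activation above the run's mean over test compounds plus 3 SD, cut at about 23% in these data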;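 further: signal is peak over basal fluorescence ratio across the kinetic read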
CHRM5 antagonist = blocks acetylcholine activation of human M5 receptor; CHO-hM5 cells, Fluo-8 calcium fluorescence, ACh EC80; inhibition, % at 3 µM; 360,000 tested, 0.59% active;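 active means inhibition above a per-plate cutoff, the mean of that plate's test compounds plus 3 SD, cut at about 27% in these data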;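 further: 0% = acetylcholine EC80 with DMSO and 100% = DMSO without agonist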
M4 antag = antagonists of human muscarinic M4 receptor (CHRM4) | P08173 | CHO-hM4 cells, ACh EC80, Fluo-8 calcium fluorescence | inhibition, % at 3 µM | 360,000 tested, 0.73% active | AID 624125;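 active means inhibition above its plate's cutoff, the mean inhibition of sample wells plus 3 SD, cut at about 27% in these data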;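 further: 0% = acetylcholine EC80 with DMSO and 100% = DMSO without agonist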
CHRM4 agonist = CHRM4 agonism in calcium assay; P08173; CHO-K1 hM4/Gqi5, Fluo-8 calcium fluorescence; vehicle 0%, full acetylcholine response 100%; AID 624127; activation, % at 3 µM; 360,000 tested, 0.14% active;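 active means activation above the run mean over all test wells plus 3 SD, cut at about 32% in these data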;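 further: peak over basal fluorescence ratio per well then scaled between controls; 0% = DMSO wells and 100% = acetylcholine at EC100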
M4 PAM = potentiates acetylcholine response at human M4 receptor; P08173; CHO-K1 hM4/Gqi5, Fluo-8 calcium fluorescence, ACh EC20; 0% = ACh EC20, 100% = maximal ACh; activation, % at 3 µM; 360,000 tested, 0.4% active; AID 624126;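 active means activation above its plate's cutoff, the mean activation of sample wells plus 3 SD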
* hit, by the source's call. Rows were chosen to be rich in hits. Some 1.8% of all compounds tested hit in one or more screens of this group.

SMILES	CHRM5 PAM	CHRM5 agonist	CHRM5 antagonist	M4 antag	CHRM4 agonist	M4 PAM
Cc1cc2cc(CNC(=O)c3ccc(S(=O)(=O)N4CCCC4)cc3)ccc2n1C	-7	-1	8	35*	3	-15
Fc1ccc2[nH]c3c(NCc4ccccc4)ncnc3c2c1	-16	10	37*	9	23	-10
CC(=O)c1c[nH]c(C(=O)Nc2ccc(N3CCCCCC3)cc2)c1	0	7	1	-6	5	3
CC1=NNC(=O)/C1=C\c1cn(-c2ccccc2)nc1-c1cccs1	10	24*	10	60*	14	-19
Cc1cccc(Nc2nc(-c3c(C)nc4ccccn34)cs2)c1	-21	2	35*	31*	20	-11
COc1cc(CNC(=O)Nc2nc(C(N)Cc3ccc(C(F)(F)F)cc3)cs2)cc(OC)c1OC (stereo not given)	1	2	9	16	4	3
O=[N+]([O-])c1ccccc1CNc1ccc(F)c(Cl)c1	-7	-2	13	1	0	-2
COC(=O)c1sc(-c2ccccc2)cc1NC(=O)c1ccc(OC)cc1	9	-1	-1	-15	1	24*
CCN1/C(=C/C(C)=O)Sc2ccc(OC)cc21	13	-8	1	1	-1	6
CCC(C)(C)n1nnnc1C(c1ccc(C)cc1)N1CCN(C(=O)c2ccco2)CC1 (stereo not given)	35*	-8	-10	-26	3	9
Cc1nn(-c2ccccc2)c2nc(=O)n(-c3ccccc3)cc12	6	0	3	2	0	12
OC1CC2CCC(C1)N2CCCN1c2ccccc2Sc2ccc(Cl)cc21 (stereo not given)	-40	-9	26	37*	16	-17
O=C(Nc1ccc(F)cc1)C(c1cc2ccccc2o1)N1CCN(C(=O)c2ccco2)CC1 (stereo not given)	-2	8	2	-4	5	1
COc1ccc(NC2=NCC(=O)N2Cc2cccs2)cc1	21*	1	-16	-8	-1	4
COc1ccccc1N1C(=O)C2C3C=CC(CC3)C2C1=O (stereo not given)	-2	-4	5	-13	0	-1
COC(=O)C[C@H]1C=C[C@@H](NC(=O)C2CC2)[C@@H](CO)O1	20*	1	-8	-2	0	2
Cc1ccc(NC(=O)CSc2nnc(C3CC3)n2CC2CCCO2)cc1C (stereo not given)	-1	-4	16	4	-1	-3
CNC(=O)C12CCC(C)(c3nc4cc(C)c(C)cc4nc31)C2(C)C (stereo not given)	1	-1	2	-3	0	3
COc1cccc(NC(=O)COC(=O)c2ccc(F)cc2F)c1	2	2	-1	3	2	-3
O=C1Cc2ccccc2Sc2ccccc21	0	-6	-6	10	0	3
COCCCOc1ccnc(CS(=O)c2nc3ccccc3[nH]2)c1C (stereo not given)	-4	0	-4	-33	4	-1
CCC(C)(C)c1ccc(OCCCC[n+]2ccccc2)c(C(C)(C)CC)c1	-20	-10	21	22	8	-16
CNS(=O)(=O)c1ccc(NC(=O)C2c3ccccc3Oc3ccccc32)cc1	-1	11	7	3	5	-6
O=S(=O)(Nc1cccc2ncccc12)c1cccs1	1	0	20	37*	3	1
CC(C(=O)Nc1cccnc1)c1ccc([N+](=O)[O-])cc1 (stereo not given)	1	2	-8	0	3	-4
SMILES	CHRM5 PAM	CHRM5 agonist	CHRM5 antagonist	M4 antag	CHRM4 agonist	M4 PAM
CC(=O)NC1(NC(C)=O)CCN(C)C(c2ccccc2)C1C (stereo not given)	10	26*	-8	11	1	20
CC(=O)N1C[C@@H](CO)[C@@H](N(C)C(=O)C(C)(C)C)C[C@H]1c1ccccc1	3	2	2	6	0	1
Cn1c(=O)c2[nH]c(C3CCCC3)nc2n(C)c1=O	-4	1	0	101*	1	-20
Cc1cccc(N2C(=O)CC(N3CCN(Cc4ccc5c(c4)OCO5)CC3)C2=O)c1 (stereo not given)	18*	-3	16	-1	1	6
CC[C@]12c3[nH]c4cc(-c5ccco5)ccc4c3CCN1C(=O)[C@@H](CC(=O)NCCCn1ccnc1)C[C@@H]2C(=O)N1CCN(C(=O)C2CC2)CC1	1	-3	-7	-3	-1	4
CC(=O)N1c2ccc(S(=O)(=O)N3CCC(C(=O)N4CCC(C)CC4)CC3)cc2CC1C (stereo not given)	0	-2	3	0	2	0
CC(=O)Oc1ccc(C(=O)Nc2ccc(S(=O)(=O)N3CCOCC3)cc2)cc1	2	0	4	-10	6	4
C(=C\c1ccccc1)/CN1CCN(C(c2ccnc3ccccc23)c2nnnn2-c2ccc3c(c2)OCCO3)CC1 (stereo not given)	-5	-7	1	-15	6	-9
COc1cc2c(cc1OC)-c1cc(OCCN3CCOCC3)nc(=O)n1CC2	25*	-6	3	-6	-1	5
Cc1c(Cl)cccc1NC(=O)CNc1cccc(C(F)(F)F)c1	-3	-1	-6	-16	3	-2
NC(=O)c1ccsc1NC(=O)COC(=O)Cc1cccc2ccccc12	-21	8	55*	61*	22	-14
CCOC(=O)Cc1csc(SCC(=O)NC2CCC(C)CC2)n1 (stereo not given)	-1	-2	-7	-26	2	20*
Cc1cc(NC(=O)c2ccc(F)c(S(=O)(=O)N3CCCCC3)c2)no1	-7	-3	9	51*	0	-14
Cc1cccc(NC(=O)CCSc2ccccc2)c1C	4	-4	0	1	-1	-5
O=c1[nH]c(C2CCN(S(=O)(=O)c3ccccc3F)CC2)nc2c1nnn2Cc1ccc2c(c1)OCCO2	13	0	-16	-14	1	6
COc1ccc(NC(=O)CSCC(=O)Oc2c(OC)cccc2OC)cc1	-2	-4	0	7	0	2
Cc1cc2c(cc1S(=O)(=O)N(C)c1ccccc1)n(C)c(=O)n2C	-4	3	8	99*	-2	-17
CCn1cc(C(=O)NCCCOC(C)C)c(=O)c2cc(S(=O)(=O)N3CCOCC3)ccc21	3	-3	6	-12	1	-6
Cc1ccc(N(C)S(=O)(=O)c2cccc(C(=O)OCC(=O)c3c(N)n(C)c(=O)n(C)c3=O)c2)cc1	-33	3	14	30*	22	-11
